{"source": "paper PMC4470291", "about": "(Biochemistry, 2009)", "key": {"[1]": {"biological_target": "T1, DPPIV (Homo sapiens, UniProt P27487)", "T1 sequence (P27487 whole entry, species assumed)": "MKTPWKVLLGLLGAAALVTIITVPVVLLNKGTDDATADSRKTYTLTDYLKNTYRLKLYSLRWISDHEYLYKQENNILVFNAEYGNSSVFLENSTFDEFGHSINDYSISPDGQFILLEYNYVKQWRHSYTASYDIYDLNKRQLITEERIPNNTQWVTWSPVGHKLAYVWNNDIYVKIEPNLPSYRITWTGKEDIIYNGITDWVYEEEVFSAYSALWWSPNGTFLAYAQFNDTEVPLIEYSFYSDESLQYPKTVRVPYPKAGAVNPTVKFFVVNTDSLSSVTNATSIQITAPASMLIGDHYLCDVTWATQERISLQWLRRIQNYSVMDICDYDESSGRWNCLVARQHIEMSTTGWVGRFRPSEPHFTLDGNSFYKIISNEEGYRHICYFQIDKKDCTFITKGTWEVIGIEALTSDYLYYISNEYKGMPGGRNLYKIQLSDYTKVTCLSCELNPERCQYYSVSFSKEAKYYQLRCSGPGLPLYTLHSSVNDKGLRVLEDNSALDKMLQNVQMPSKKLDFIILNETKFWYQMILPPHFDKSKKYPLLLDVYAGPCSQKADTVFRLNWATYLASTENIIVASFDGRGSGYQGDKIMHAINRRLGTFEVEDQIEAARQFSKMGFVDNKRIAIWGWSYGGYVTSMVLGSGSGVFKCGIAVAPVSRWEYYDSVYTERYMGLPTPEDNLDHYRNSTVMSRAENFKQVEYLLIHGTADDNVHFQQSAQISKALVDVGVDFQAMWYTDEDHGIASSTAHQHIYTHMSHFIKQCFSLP", "experiment": "Kinetics of fluorogenic substrate cleavage by DPPIV", "format": "biochemical"}, "[2]": {"biological_target": "T2, APCE (Homo sapiens, UniProt Q12884)", "T2 sequence (Q12884 24-760 limits assumed)": "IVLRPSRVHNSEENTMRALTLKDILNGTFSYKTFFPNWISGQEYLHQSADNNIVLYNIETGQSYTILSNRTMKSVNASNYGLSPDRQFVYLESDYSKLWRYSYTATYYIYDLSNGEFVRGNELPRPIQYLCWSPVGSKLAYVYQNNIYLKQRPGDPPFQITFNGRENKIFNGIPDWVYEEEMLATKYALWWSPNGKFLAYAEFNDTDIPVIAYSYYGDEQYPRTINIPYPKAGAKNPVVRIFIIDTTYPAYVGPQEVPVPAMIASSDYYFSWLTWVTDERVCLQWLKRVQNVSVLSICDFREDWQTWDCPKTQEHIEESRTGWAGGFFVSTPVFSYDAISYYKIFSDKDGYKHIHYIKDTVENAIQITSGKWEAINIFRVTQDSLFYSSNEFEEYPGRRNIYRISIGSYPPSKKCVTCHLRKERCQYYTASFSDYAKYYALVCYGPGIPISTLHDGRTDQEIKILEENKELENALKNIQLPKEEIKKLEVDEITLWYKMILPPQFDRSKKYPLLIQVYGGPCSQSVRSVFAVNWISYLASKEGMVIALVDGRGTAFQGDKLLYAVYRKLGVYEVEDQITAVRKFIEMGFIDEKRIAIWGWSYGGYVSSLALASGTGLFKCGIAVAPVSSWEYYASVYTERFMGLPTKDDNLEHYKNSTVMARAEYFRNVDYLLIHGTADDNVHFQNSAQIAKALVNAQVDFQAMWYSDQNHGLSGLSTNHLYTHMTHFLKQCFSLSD", "experiment": "Kinetics of fluorogenic substrate cleavage by APCE", "format": "biochemical", "conditions": "for kcat, APCE / Km: pH 7.5, 22 °C, 20 min; for Km: read-out: Km, APCE"}, "[3]": {"biological_target": "T2, APCE", "experiment": "Cleavage of inhibitor by APCE during incubation", "format": "biochemical", "conditions": "for hydrolysis of inhibitor by APCE: lengthy incubations with APCE"}, "[4]": {"biological_target": "T2, APCE", "experiment": "APCE inhibition, fluorogenic substrate Z-Gly-Pro-AMC", "format": "biochemical", "conditions": "for inhibitory effect on APCE: result in words", "how_it_was_run": "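Human-plasma-purified APCE in 25 mM sodium phosphate, pH 7.5, with 1.0 mM EDTA and 4% methanol; 20 min at 22 °C. Z-Gly-Pro-AMC at five concentrations (10–500 μM range) crossed with four inhibitor concentrations around the expected Ki. Released AMC followed over time (ex 360/em 460 nm) against an AMC standard curve. Competitive mode set by Lineweaver–Burk; Ki from competitive-equation fit, best fit ± standard error.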"}, "[5]": {"system": "recombinant FAP", "conditions": "cited from earlier work"}, "[6]": {"biological_target": "FAP", "conditions": "read-out: Ki for FAP; cited from earlier work"}, "[7]": {"biological_target": "T1, DPPIV", "conditions": "read-out: Ki for DPPIV; cited from earlier work"}, "[8]": {"system": "CSCC[C@H](N)C(=O)N[C@@H](CCC(=O)O)C(=O)N1CCC[C@H]1C(=O)N[C@@H](CC(C)C)C(=O)NCC(=O)N[C@@H](Cc1c[nH]c2ccccc12)C(=O)N[C@@H](CCC(N)=O)C(=O)N[C@@H](CC(C)C)C(=O)N[C@H](C(=O)N[C@@H](CO)C(=O)NCC(=O)N1CCC[C@H]1C(=O)Nc1ccc2c(C)cc(=O)oc2c1)[C@@H](C)O", "experiment": "Kinetics of fluorogenic substrate cleavage by APCE", "format": "biochemical, human", "conditions": "other: pH 7.5, 22 °C, 20 min"}, "[9]": {"system": "CSCC[C@H](N)C(=O)N[C@@H](CCC(=O)O)C(=O)N1CCC[C@H]1C(=O)N[C@@H](CC(C)C)C(=O)NCC(=O)N[C@@H](CCCNC(=N)N)C(=O)N[C@@H](CCC(N)=O)C(=O)N[C@@H](CC(C)C)C(=O)N[C@H](C(=O)N[C@@H](CO)C(=O)NCC(=O)N1CCC[C@H]1C(=O)Nc1ccc2c(C)cc(=O)oc2c1)[C@@H](C)O", "experiment": "Kinetics of fluorogenic substrate cleavage by APCE", "format": "biochemical, human", "conditions": "other: pH 7.5, 22 °C, 20 min"}}, "note": "Square brackets hold non-standard residues; d marks the D form. Peptide text beside a SMILES is read from it. * marks the point of attachment. AMC = Cc1cc(=O)oc2cc(N*)ccc12; Pip = O=C(O)[C@@H]1CCCCN1; Cbz = O=C(OCc1ccccc1)*; AEEA = NCCOCCOCC(=O)O"}
{"compound": "Cc1cc(=O)oc2cc(NC(=O)[C@@H]3CCCN3C(=O)CN)ccc12", "note": "[GP-AMC, Gly-Pro-7-amido-4-methylcoumarin] (H-Gly-Pro-{AMC})", "values": [{"measurement": "kcat/Km of DPPIV higher than that of APCE", "setting": "[1]", "result": "~30", "unit": "fold"}, {"measurement": "kcat, DPPIV", "setting": "[1]; pH 7.5, 22 °C, 20 min", "result": "1.985 ± 0.102", "unit": "s⁻¹"}, {"measurement": "Km", "setting": "[1]; read-out: Km, DPPIV, pH 7.5, 22 °C, 20 min", "result": "63 ± 6", "unit": "µM"}, {"measurement": "kcat, APCE", "setting": "[2]", "result": "0.485 ± 0.0183", "unit": "s⁻¹"}, {"measurement": "Km", "setting": "[2]", "result": "455 ± 42", "unit": "µM"}, {"measurement": "kcat/Km of APCE lower than the other three substrates", "setting": "[2]; vs MEPLGRQLTSGP-AMC, MEPLGWQLTSGP-AMC, Z-GP-AMC", "result": "6–51 fold"}]}
{"compound": "CC(C)C[C@H](NC(=O)[C@H](CCC(N)=O)NC(=O)[C@H](CCCNC(=N)N)NC(=O)[C@@H](N)Cc1ccccc1)C(=O)N[C@H](C(=O)N[C@@H](CO)C(=O)NCC(=O)N1CCCC[C@H]1C(=O)N[C@@H](CC(N)=O)C(=O)N[C@@H](CCC(N)=O)C(=O)N[C@@H](CCC(=O)O)C(=O)N[C@@H](CCC(N)=O)C(=O)N[C@H](C(=O)O)C(C)C)[C@@H](C)O", "note": "[Inhibitor 1, FRQLTSG-pipecolinyl-NQEQV] (H-FRQLTSG[Pip]NQEQV-OH; N-terminus assumed)", "values": [{"measurement": "hydrolysis of inhibitor by APCE", "setting": "[3]", "result": "slowly hydrolyzed"}]}
{"compound": "CC(C)[C@H](NC(=O)[C@H](CCC(N)=O)NC(=O)[C@H](CCC(=O)O)NC(=O)[C@H](CCC(N)=O)NC(=O)[C@H](CC(N)=O)NC(=O)[C@@H]1CCCCN1C(=O)CNC(=O)COCCOCCNC(=O)[C@H](CCCNC(=N)N)NC(=O)[C@@H](N)Cc1ccccc1)C(=O)O", "note": "[Inhibitor 2, FR-peg-G-pipecolinyl-NQEQV] (H-FR[AEEA]G[Pip]NQEQV-OH; N-terminus assumed)", "values": [{"measurement": "fraction of inhibitor cleaved by APCE", "setting": "[3]; 1 h incubation, LC/MS", "result": "~6", "unit": "%"}, {"measurement": "hydrolysis of inhibitor by APCE", "setting": "[3]", "result": "slowly hydrolyzed"}]}
{"compound": "CC(C)[C@H](NC(=O)[C@H](CCC(N)=O)NC(=O)[C@H](CCC(=O)O)NC(=O)[C@H](CCC(N)=O)NC(=O)[C@H](CC(N)=O)NC(=O)[C@@H]1CCCCN1C(=O)CNC(=O)COCCOCCNC(=O)CNC(=O)[C@@H](N)Cc1ccccc1)C(=O)O", "note": "[Inhibitor 3, FG-peg-G-pipecolinyl-NQEQV] (H-FG[AEEA]G[Pip]NQEQV-OH; N-terminus assumed)", "values": [{"measurement": "change of Ki relative to inhibitor 2 (P7 Arg replaced with Gly)", "setting": "[4]; printed as Ki reduced", "result": "~4", "unit": "fold"}]}
{"compound": "N=C(N)NCCC[C@H](NC(=O)[C@@H](N)Cc1ccccc1)C(=O)NCCOCCOCC(=O)NCC(=O)N1CCCC[C@H]1C(N)=O", "note": "[Inhibitor 11, FR-peg-G-pipecolinamide] (H-FR[AEEA]G[Pip]-NH2; N-terminus assumed)", "values": [{"measurement": "inhibitory effect on APCE", "setting": "[4]", "result": "lacked inhibitory properties"}]}
{"compound": "Cc1cc(=O)oc2cc(NC(=O)[C@@H]3CCCN3C(=O)CNC(=O)OCc3ccccc3)ccc12", "note": "[Z-GP-AMC, benzyloxycarbonyl- (Z-) Gly-Pro-AMC] (Cbz-Gly-Pro-{AMC})", "values": [{"measurement": "kcat, APCE", "setting": "[2]", "result": "0.607 ± 0.02", "unit": "s⁻¹"}, {"measurement": "Km", "setting": "[2]", "result": "90 ± 9", "unit": "µM"}, {"measurement": "increase in catalytic efficiency of recombinant FAP as opposed to Gly-Pro-AMC", "setting": "[5]", "result": "~18", "unit": "fold"}]}
{"compound": "CC(=O)NCC(=O)N1CCCC1C#N", "note": "(stereo not drawn) [acetyl-Gly-Pro-nitrile]", "values": [{"measurement": "Ki", "setting": "[6]", "result": 6.8, "unit": "µM"}, {"measurement": "Ki", "setting": "[7]", "result": 61, "unit": "µM"}]}
{"compound": "APCE (Homo sapiens)", "values": [{"measurement": "Km", "setting": "[8]", "result": "70 ± 6", "unit": "µM"}, {"measurement": "kcat", "setting": "[8]", "result": "0.922 ± 0.025", "unit": "s⁻¹"}, {"measurement": "kcat/Km", "setting": "[8]", "result": 13200, "unit": "M⁻¹ s⁻¹"}, {"measurement": "Km", "setting": "[9]", "result": "21 ± 2", "unit": "µM"}, {"measurement": "kcat", "setting": "[9]", "result": "1.17 ± 0.0383", "unit": "s⁻¹"}, {"measurement": "kcat/Km", "setting": "[9]", "result": 55000, "unit": "M⁻¹ s⁻¹"}]}
{"compound": "FR-peg-G-pipecolinic acid", "values": [{"measurement": "inhibitory effect on APCE", "setting": "[4]", "result": "neither of which appeared to have any inhibitory effect"}]}
{"compound": "NQEQV", "values": [{"measurement": "inhibitory effect on APCE", "setting": "[4]", "result": "neither of which appeared to have any inhibitory effect"}]}
